In the library only some 3% were active in any assay of this set; here they are far more common.
M4 antag = CHRM4 antagonism in calcium assay. 360,000 compounds, 0.73% hits. inhibition, % at 3 µM. CHO-hM4 cells, ACh EC80, Fluo-8 calcium fluorescence. P08173;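 active = inhibition above its plate's cutoff, the mean inhibition of sample wells plus 3 SD, cut at about 27% in these data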;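 also: 0% = acetylcholine EC80 with DMSO and 100% = DMSO without agonist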
Target sequence (P08173 whole entry, looked up): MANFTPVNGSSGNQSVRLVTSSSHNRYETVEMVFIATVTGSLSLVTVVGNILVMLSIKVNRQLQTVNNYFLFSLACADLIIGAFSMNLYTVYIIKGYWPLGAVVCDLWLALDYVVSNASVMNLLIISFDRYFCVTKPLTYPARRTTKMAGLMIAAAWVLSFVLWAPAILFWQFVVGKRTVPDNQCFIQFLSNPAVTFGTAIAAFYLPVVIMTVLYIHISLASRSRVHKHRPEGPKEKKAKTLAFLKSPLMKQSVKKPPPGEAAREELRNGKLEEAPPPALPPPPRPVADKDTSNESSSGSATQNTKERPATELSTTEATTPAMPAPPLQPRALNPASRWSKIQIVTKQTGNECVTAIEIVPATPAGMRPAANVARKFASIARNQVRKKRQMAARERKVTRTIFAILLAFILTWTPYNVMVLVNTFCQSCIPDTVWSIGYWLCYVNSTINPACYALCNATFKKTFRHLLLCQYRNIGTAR
TAAR1 antag = antagonists of human TAAR1 | CHO RD-HGA16 TAAR1, Fluo-8 calcium fluorescence, antagonist | inhibition, % at 3 µM | Q96RJ0 | 360,000 compounds, 1.5% hits;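 active = inhibition above a per-plate cutoff, the mean inhibition of test compounds on that plate plus 3 SD, cut at about 49% in these data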;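 also: 0% = DMSO plus EC80 beta-PEA response and 100% = DMSO alone without agonist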
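Test system: hTAAR1-expressing CHO RD-HGA16 cells, Gα16-coupled; Probe or stimulus: EC80 β-phenethylamine stimulus; Compound dosing: single nominal final test compound concentration of 3 µM; Timing: 140 s kinetic read after compound, 140 s after agonist; Signal: Fluo-8 calcium-sensitive fluorescence; Measure: % inhibition of agonist calcium response; Controls: DMSO and EC80 PEA controls.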
CHRM4 agonist = agonists of human muscarinic M4 receptor (CHRM4). P08173. 360,000 compounds, 0.14% hits. CHO-K1 hM4/Gqi5, Fluo-8 calcium fluorescence; vehicle 0%, full acetylcholine response 100%. activation, % at 3 µM. AID 624127;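 active = activation above the run mean over all test wells plus 3 SD, cut at about 32% in these data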;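 also: peak over basal fluorescence ratio per well then scaled between controls; 0% = DMSO wells and 100% = acetylcholine at EC100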
CHRM4 PAM = potentiates acetylcholine response at human M4 receptor | P08173 | CHO-K1 hM4/Gqi5, Fluo-8 calcium fluorescence, ACh EC20; 0% = ACh EC20, 100% = maximal ACh | activation, % at 3 µM | 360,000 compounds, 0.4% hits | AID 624126;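 active = activation above its plate's cutoff, the mean activation of sample wells plus 3 SD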
TAAR1 ag = human TAAR1 agonism; AID 624467; Q96RJ0; 360,000 compounds, 0.99% hits; CHO RD-HGA16 TAAR1, Fluo-8 calcium fluorescence; vehicle wells 0%, saturating PEA agonist 100%; activation, % at 3 µM;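 active = activation above the mean activation of all test compounds in the run plus 3 SD, cut at about 38% in these data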
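System: CHO RD-HGA16 cells carrying human TAAR1 plus Gα16; Incubation: 17-24 h seeding, 75 min 37 °C dye, 30 min RT; Measured by: Fluo-8 fluorescence, 5 s baseline then 140 s kinetic read; Control set: DMSO and PEA EC100; Replication: single well for each compound.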
An asterisk follows results filed as active; nt = not tested or not shown.

SMILES	M4 antag	TAAR1 antag	CHRM4 agonist	CHRM4 PAM	TAAR1 ag
COc1ccc(CNn2c(C)nc3ccccc3c2=O)cc1	-7	28	18	3	6
Cc1ccc2[nH]c(O)c(N=NC(N)=S)c2c1	-2	-16	1	-1	0
c1ccc(COc2ccc(Nc3ncnc4nc[nH]c34)cc2)cc1	-7	56*	8	-3	10
CCN(C(=O)COC(=O)Cc1c[nH]c2ccccc12)C1CCS(=O)(=O)C1 (configuration not stated)	-19	-18	1	19*	3
CN(c1ccccc1)S(=O)(=O)c1cccc(NC(=O)Cn2cnc3ccccc3c2=O)c1	-8	9	9	-3	7
O=C(NCc1ccccc1)C(c1ccco1)N1CCN(CCN2CCOCC2)CC1 (configuration not stated)	nt	-13	nt	nt	1
Cc1ccc(C)c(N2CCN(C(=O)CCc3nc(-c4ccccc4C(F)(F)F)no3)CC2)c1	-3	68*	14	-8	7
O=C1CC=Nc2ccc([N+](=O)[O-])cc21	-3	-17	0	-1	0
CCc1cccc(NS(=O)(=O)c2c(C)nc3sc(CC)nn3c2=O)c1	29*	-5	7	-18	3
COCc1cc(N2CCN(C(=O)OC(C)(C)C)C[C@H]2C)ccc1N1CC[C@@H](O)C1	nt	5	nt	nt	2
CC(C)C(=O)Nc1ccc(N2CCCC2)cc1	30*	-2	0	-13	-3
CCC(C)C(CO)NCCCn1cnc2c(OCc3ccccc3)ncnc21 (configuration not stated)	-15	-12	1	3	3
CCOC(=O)c1oc2ccccc2c1NC(=O)c1cccc(OC)c1	1	-10	-1	-8	4
N=c1c2ccccc2nc2n1CCCCCCCCCCC2	23	-39	34*	-9	4
O=C(N/N=C/c1ccc(Cl)cc1Cl)c1n[nH]c2c1CCCC2	-12	-24	1	26*	-1
CC1(C)CN(C2CCCCC2)C(=O)[C@H]1CC(=O)Nc1ccc(Br)cc1	-4	3	0	2	2
O=C(NCC(=O)N(Cc1cccs1)C(C(=O)NC1CCCCC1)c1ccco1)c1ccco1 (configuration not stated)	-10	52*	13	-12	18
Cc1ccc(S(=O)(=O)N2CCCc3nc(-c4ccccc4)ccc32)cc1	nt	-17	nt	nt	-1
CC1(C(=O)NS(=O)(=O)C2CC2)CCCN(C(=O)COCc2ccccc2)C1 (configuration not stated)	-10	-3	1	6	1
COc1ccccc1NC(=O)COC(=O)c1ccc(S(=O)(=O)N2CCCCCC2)cc1	1	-1	1	0	6
Cc1ccc(-n2nnnc2Sc2ccc(S(=O)(=O)NCCN(C)C)cc2[N+](=O)[O-])cc1	34*	4	11	-18	10
COc1ccc2cc(-c3cc(C(=O)OCC(=O)Nc4c(C)n(C)n(-c5ccccc5)c4=O)c4ccccc4n3)ccc2c1	16	66*	8	5	13
O=C(CN1CCN(Cc2ccc3c(c2)OCO3)CC1)Nc1ccc2[nH]c(=O)[nH]c2c1	-3	-3	0	16*	3
C#CCNC[C@@H]1CSCCS(=O)(=O)N1	nt	0	nt	nt	3
CCOC(=O)N(C)[C@H]1C[C@H]2c3[nH]c4c(-c5ccccc5)cccc4c3CCN2C(=O)[C@H]1[C@H](C)O	nt	13	nt	nt	3
SMILES	M4 antag	TAAR1 antag	CHRM4 agonist	CHRM4 PAM	TAAR1 ag
CCCCOC(=O)CCc1c(C)[nH]c(=O)c(C#N)c1C	-2	-12	1	26*	1
O=C(O)Cc1cn(Cc2cccc(Cl)c2)c2ccccc12	-2	11	3	26*	0
O=C(N/N=C/c1cccc(O)c1)c1ccc(COc2cccc3cccnc23)cc1	12	10	12	-11	19
O=C(CSCc1ccc(C(=O)O)cc1)Nc1ccc2ccccc2c1	34*	5	1	13	2
COc1ccccc1C(=O)N1CCN(C(=O)[C@H]2O[C@@H](n3ccc(N)nc3=O)[C@H](O)[C@@H]2O)CC1	1	-10	1	1	1
CC(=O)Nc1ccc(S(=O)(=O)Nc2ccc(Cc3ccncc3)cc2)cc1	11	21	3	-1	6
Cc1cc(C)nc(NS(=O)(=O)c2ccc(NC(=O)c3cccc(N4C(=O)CCC4=O)c3)cc2)n1	6	4	2	25*	4
CCOC(=O)C1=CCN(S(=O)(=O)c2ccccc2F)C1c1ccc(Br)cc1 (configuration not stated)	nt	26	nt	nt	1
CCOC(=O)C1CSCCS(=O)(=O)N1Cc1ccc(C)cc1 (configuration not stated)	nt	-10	nt	nt	2
COc1ccc([C@H]2CC(=O)C[C@@H](CCn3nnc4ccccc43)O2)cc1	4	2	0	-1	1
CC(=O)c1cccc(NC(=O)c2ccc(C)o2)c1	10	-16	1	-1	7
Cc1ccc([N+](=O)[O-])c(OCCN2CCCCCC2)c1	-13	11	2	-6	1
COc1ccc(NC(=O)Nc2ccc3c(c2)N(C)C(=O)CS3)cc1Cl	17	63*	22	-15	25
Fc1ccccc1NC(=S)NCCc1ccccc1	-13	6	2	2	56*
CCCCOCCCNC(=O)C[C@H]1C[C@@]2(C(=O)OC)C(=C[C@H](COCc3ccccc3)O[C@@H]2C)N(CCC2=CCCCC2)C1=O	nt	-24	nt	nt	-3
Cc1cccc(C)c1OCC(=O)NNC(=S)NC(=O)C1CC1	4	19	11	1	48*
C=CS(=O)(=O)N(C(=C)C(=O)OC)S(C)(=O)=O	nt	-9	nt	nt	13
O=[N+]([O-])c1cc(S(=O)(=O)NCCN2CCOCC2)ccc1Sc1nnnn1-c1ccccc1	49*	-4	3	-16	6
COC(=O)c1ccc(CSc2nc3ccccc3c(=O)n2Cc2ccco2)o1	25	60*	4	-24	7
O=[N+]([O-])c1cccc(COc2ccc(CO)cc2)c1	nt	0	nt	nt	0
OC(C#CCN1CCCC1)(c1ccccc1)c1ccccc1	98*	-11	1	-18	2
